The values below come from ChEMBL document CHEMBL2157978, “Design, synthesis, and biological evaluation of nonsteroidal cycloalkane[d]isoxazole-containing androgen receptor modulators” (J Med Chem, 2012).

Several values for one entry are separate records, joined by “and”; a condition that tells them apart may be missing. Equal entries are not always repeated. Activity calls are given as the source filed them. The rule behind the calls is not given here.

The target of one assay is T1, Androgen receptor (Homo sapiens, UniProt P10275).
T1 sequence (P10275 whole entry): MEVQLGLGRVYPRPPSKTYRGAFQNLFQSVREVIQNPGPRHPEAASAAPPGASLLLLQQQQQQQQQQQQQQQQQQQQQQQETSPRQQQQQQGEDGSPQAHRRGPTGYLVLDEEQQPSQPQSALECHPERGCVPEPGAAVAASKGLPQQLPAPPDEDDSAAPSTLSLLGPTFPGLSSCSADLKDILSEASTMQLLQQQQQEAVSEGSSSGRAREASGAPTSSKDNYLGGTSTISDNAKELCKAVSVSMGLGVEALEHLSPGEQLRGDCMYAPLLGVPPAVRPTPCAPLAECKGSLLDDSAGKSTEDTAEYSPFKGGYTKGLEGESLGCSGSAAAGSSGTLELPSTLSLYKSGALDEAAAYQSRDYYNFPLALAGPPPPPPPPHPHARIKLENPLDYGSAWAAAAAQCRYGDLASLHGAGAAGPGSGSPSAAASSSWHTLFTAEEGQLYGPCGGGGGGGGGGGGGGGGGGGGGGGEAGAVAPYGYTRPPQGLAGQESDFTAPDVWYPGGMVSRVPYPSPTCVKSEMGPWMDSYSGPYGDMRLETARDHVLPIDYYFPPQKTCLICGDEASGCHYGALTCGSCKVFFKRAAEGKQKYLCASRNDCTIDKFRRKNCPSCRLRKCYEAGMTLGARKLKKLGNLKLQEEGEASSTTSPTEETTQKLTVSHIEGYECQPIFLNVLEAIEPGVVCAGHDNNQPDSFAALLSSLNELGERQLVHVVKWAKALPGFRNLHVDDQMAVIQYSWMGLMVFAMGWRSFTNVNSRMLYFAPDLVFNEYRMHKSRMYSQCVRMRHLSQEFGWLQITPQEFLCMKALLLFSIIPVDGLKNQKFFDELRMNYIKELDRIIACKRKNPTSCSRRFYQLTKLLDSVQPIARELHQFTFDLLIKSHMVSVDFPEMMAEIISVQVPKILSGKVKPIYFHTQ
The assay is described as follows: Displacement of [3H]R1881 from wild type human androgen receptor expressed in COS-1 cells co-transfected with pSG5 after 2 hrs by scintillation assay.

In assay [1] the target is T2, Androgen receptor (Homo sapiens) (UniProt P10275).
T2 sequence (whole entry): T1 sequence (P10275 whole entry)
The assay is described as follows: Agonist activity at wild type human androgen receptor expressed in COS-1 cells co-transfected with pSG5 assessed as effect on testosterone induced luciferase activity at 10 uM after 18 hrs relative untreated control. The assay is classed as functional, cell-based.

For assay [2], the target named is Luciferin 4-monooxygenase (Photinus pyralis) (UniProt P08659). The assay is described as follows: Inhibition of Photinus pyralis recombinant luciferase at 10 uM incubated for 20 mins. Put shortly:
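Purified firefly luciferase diluted to 0.1 μg/mL in 1x Reporter Lysis Buffer, with compound added from ethanol stocks (10⁻³–10⁻⁷ mol/L dilutions) in triplicate. Incubated 20 min at rt, then luciferase substrate added and luminescence read. Blank (lysis buffer) and ethanol-vehicle controls were included.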

Chain of Luciferin 4-monooxygenase (Photinus pyralis) (P08659 whole entry): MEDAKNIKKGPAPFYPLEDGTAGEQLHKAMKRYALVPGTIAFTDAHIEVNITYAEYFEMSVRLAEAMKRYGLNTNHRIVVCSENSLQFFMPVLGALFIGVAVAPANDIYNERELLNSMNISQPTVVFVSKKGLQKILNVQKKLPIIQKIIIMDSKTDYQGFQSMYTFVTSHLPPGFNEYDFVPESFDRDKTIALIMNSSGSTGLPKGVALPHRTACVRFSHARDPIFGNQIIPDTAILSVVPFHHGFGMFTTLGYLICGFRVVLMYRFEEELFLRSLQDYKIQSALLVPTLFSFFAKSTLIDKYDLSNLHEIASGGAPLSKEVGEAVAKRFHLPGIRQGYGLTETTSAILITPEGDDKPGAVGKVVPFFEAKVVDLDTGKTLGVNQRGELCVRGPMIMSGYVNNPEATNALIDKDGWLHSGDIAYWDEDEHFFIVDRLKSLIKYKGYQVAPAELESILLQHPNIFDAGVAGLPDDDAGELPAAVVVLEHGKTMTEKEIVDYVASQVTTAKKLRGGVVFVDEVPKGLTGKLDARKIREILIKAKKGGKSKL

Take `N#Cc1ccc(C2=NOC3CCCCCC23)c(C(F)(F)F)c1` (configuration not stated) [listing 1 of 2 here]: the IC50 on Androgen receptor was 1150 nM. That is a single-digit micromolar value.

With `O=[N+]([O-])c1ccc(C2=NO[C@@H]3CCCCC[C@H]23)c(C(F)(F)F)c1`, in assay [1], the result was inactive. Further, the inhibition result in assay [2] is “inactive”. The same compound had an IC50 at Androgen receptor of 309 nM.

Regarding `O=[N+]([O-])c1ccc(C2=NO[C@H]3CCCCC[C@@H]23)c(C(F)(F)F)c1`, the outcome in assay [1] was inactive. For the same compound, the inhibition result in assay [2] is “inactive”. Besides, the IC50 on Androgen receptor is 389 nM.

Turning to `Fc1ccc(C2=NOC3CCCCCC23)c(C(F)(F)F)c1` (configuration not stated), in assay [1], the outcome was inactive. In addition, in assay [2], the inhibition result is “inactive”. On Androgen receptor, the IC50 is 661 nM and 813 nM.

`N#Cc1ccc(C2=NOC3CCCCCCC23)c(C(F)(F)F)c1` (configuration not stated) [listing 1 of 2 here] showed an IC50 on Androgen receptor of 2000 nM.

Consider `O=[N+]([O-])c1ccc(C2=NOC3CCCCCCC23)c(C(F)(F)F)c1` (configuration not stated) [listing 1 of 2 here], for which the IC50 at Androgen receptor is 776 nM.

Turning to `N#Cc1ccc(C2=NOC3CCCCC23)c(C(F)(F)F)c1` (configuration not stated) [listing 1 of 2 here], the IC50 at Androgen receptor is 1150 nM.

Turning to `N#Cc1cccc(C2=NOC3CCCCC23)c1C(F)(F)F` (configuration not stated) [listing 1 of 2 here], the IC50 at Androgen receptor is 64.6 nM. Against the preceding compound, the IC50 is about 18-fold lower.

As for `Fc1ccc(C2=NOC3CCCCC23)c(C(F)(F)F)c1` (configuration not stated) [listing 1 of 2 here], the IC50 at Androgen receptor was 977 nM.

With `COc1ccc(C2=NOC3CCCCC23)cc1` (configuration not stated), in assay [1], the result was inactive. Moreover, the inhibition result in assay [2] is “inactive”.

As to `COc1cccc(C2=NOC3CCCCC23)c1` (configuration not stated), the outcome in assay [1] was inactive. For the same compound, the inhibition result in assay [2] was “inactive”.

`Clc1ccc(C2=NOC3CCCCC23)cc1` (configuration not stated): in assay [1], the outcome was inactive. In addition, in assay [2], the inhibition entry is “inactive”.

Consider `Clc1ccccc1C1=NOC2CCCCC12` (configuration not stated), for which the outcome in assay [1] was inactive. Moreover, the inhibition entry in assay [2] is “inactive”.

With `Fc1ccc(C2=NOC3CCCCC23)c(C(F)(F)F)c1` (configuration not stated) [listing 2 of 2 here], the result in assay [1] was inactive. Also, the inhibition result in assay [2] is “inactive”.

For the compound `Fc1ccc(C2=NOC3CCCCC23)cc1` (configuration not stated), in assay [1], the result was inactive. The inhibition result in assay [2] was “inactive”.

`Fc1ccccc1C1=NOC2CCCCC12` (configuration not stated): the result in assay [1] was inactive. In addition, the inhibition entry in assay [2] is “inactive”.

With `N#Cc1ccc(C2=NOC3CCCCC23)c(C(F)(F)F)c1` (configuration not stated) [listing 2 of 2 here], in assay [1], the outcome was inactive. Moreover, in assay [2], the inhibition result is “inactive”.

Turning to `N#Cc1ccc(C2=NOC3CCCCC23)cc1` (configuration not stated), in assay [1], the result was inactive. Besides, the inhibition entry in assay [2] is “inactive”.

For the compound `N#Cc1ccc(C2=NOC3CCCCCC23)c(C(F)(F)F)c1` (configuration not stated) [listing 2 of 2 here], the outcome in assay [1] was inactive. In assay [2], the inhibition entry is “inactive”.

As to `N#Cc1ccc(C2=NOC3CCCCCCC23)c(C(F)(F)F)c1` (configuration not stated) [listing 2 of 2 here], the result in assay [1] was inactive. Besides, the inhibition entry in assay [2] was “inactive”.

`N#Cc1cccc(C2=NOC3CCCCC23)c1C(F)(F)F` (configuration not stated) [listing 2 of 2 here]: in assay [1], the result was inactive. In addition, in assay [2], the inhibition entry was “inactive”.

`O=[N+]([O-])c1ccc(C2=NOC3CCCCCCC23)c(C(F)(F)F)c1` (configuration not stated) [listing 2 of 2 here]: the outcome in assay [1] was inactive. In addition, the inhibition entry in assay [2] was “inactive”.

Turning to `c1ccc(C2=NOC3CCCCC23)cc1` (configuration not stated), the outcome in assay [1] was inactive. For the same compound, the inhibition entry in assay [2] is “inactive”.

Take `c1ccc2c(C3=NOC4CCCCC34)cccc2c1` (configuration not stated): the outcome in assay [1] was inactive. For the same compound, in assay [2], the inhibition entry was “inactive”.

`N#Cc1ccc(C2=NOC3CCCCCC23)c(C(F)(F)F)c1` (cis isomer) [listing 1 of 2 here] showed an IC50 at Androgen receptor of 1000 nM.

For `N#Cc1ccc(C2=NOC3CCCCCCC23)c(C(F)(F)F)c1` (cis isomer) [listing 1 of 2 here], the IC50 on Androgen receptor was 646 nM.

As for `O=[N+]([O-])c1ccc(C2=NOC3CCCCCCC23)c(C(F)(F)F)c1` (cis isomer) [listing 1 of 2 here], the IC50 at Androgen receptor was 741 nM. This IC50 and that of the compound before are within 1.5-fold of each other.

For `N#Cc1ccc(C2=NOC3CCCCC23)c(C(F)(F)F)c1` (cis isomer) [listing 1 of 2 here], at Androgen receptor, the concentration for half-maximal inhibition (IC50) is 1780 nM.

On to `N#Cc1cccc(C2=NOC3CCCCC23)c1C(F)(F)F` (cis isomer) [listing 1 of 2 here], for which, at Androgen receptor, the IC50 is 79.4 nM.

At Androgen receptor, `Fc1ccc(C2=NOC3CCCCC23)c(C(F)(F)F)c1` (cis isomer) [listing 1 of 2 here] showed an IC50 of 1150 nM.

Take `COc1ccc(C2=NOC3CCCCC23)cc1` (cis isomer): in assay [1], the result was inactive. For the same compound, the inhibition result in assay [2] is “inactive”.

Regarding `Clc1ccc(C2=NOC3CCCCC23)cc1` (cis isomer), the result in assay [1] was inactive. In addition, the inhibition entry in assay [2] was “inactive”.

With `Clc1ccccc1C1=NOC2CCCCC12` (cis isomer), the outcome in assay [1] was inactive. Also, in assay [2], the inhibition result was “inactive”.

Consider `Fc1ccc(C2=NOC3CCCCC23)c(C(F)(F)F)c1` (cis isomer) [listing 2 of 2 here], for which the result in assay [1] was inactive. Further, the inhibition result in assay [2] is “inactive”.

On to `Fc1ccc(C2=NOC3CCCCC23)cc1` (cis isomer), for which the result in assay [1] was inactive. For the same compound, the inhibition result in assay [2] was “inactive”.

Consider `N#Cc1ccc(C2=NOC3CCCCC23)c(C(F)(F)F)c1` (cis isomer) [listing 2 of 2 here], for which, in assay [1], the outcome was inactive. Moreover, the inhibition result in assay [2] is “inactive”.

For `N#Cc1ccc(C2=NOC3CCCCCC23)c(C(F)(F)F)c1` (cis isomer) [listing 2 of 2 here], the outcome in assay [1] was inactive. In assay [2], the inhibition entry was “inactive”.

As to `N#Cc1ccc(C2=NOC3CCCCCCC23)c(C(F)(F)F)c1` (cis isomer) [listing 2 of 2 here], in assay [1], the outcome was inactive. For the same compound, the inhibition entry in assay [2] was “inactive”.

For the compound `N#Cc1cccc(C2=NOC3CCCCC23)c1C(F)(F)F` (cis isomer) [listing 2 of 2 here], the result in assay [1] was inactive. Besides, the inhibition entry in assay [2] was “inactive”.

With `O=[N+]([O-])c1ccc(C2=NOC3CCCCCCC23)c(C(F)(F)F)c1` (cis isomer) [listing 2 of 2 here], the result in assay [1] was inactive. The inhibition entry in assay [2] was “inactive”.

For the compound `c1ccc(C2=NOC3CCCCC23)cc1` (cis isomer), the result in assay [1] was inactive. In addition, in assay [2], the inhibition result was “inactive”.

As to `c1ccc2c(C3=NOC4CCCCC34)cccc2c1` (cis isomer), the result in assay [1] was inactive. In assay [2], the inhibition result is “inactive”.

Turning to `Fc1ccc(C2=NOC3CCCC23)c(C(F)(F)F)c1` (cis isomer; 5g) [listing 1 of 2 here], the IC50 on Androgen receptor was 1350 nM. This counts as single-digit micromolar.

Take `Fc1ccc(C2=NOC3CCCC23)c(C(F)(F)F)c1` (cis isomer; 5g) [listing 2 of 2 here]: in assay [1], the result was inactive. For the same compound, the inhibition result in assay [2] was “inactive”.

Take `Clc1cccc(C2=NOC3CCCCC23)c1` (cis isomer; 6n): the outcome in assay [1] was inactive. Besides, the inhibition result in assay [2] is “inactive”.

Compound `Fc1ccc(C2=NOC3CCCCCCC23)cc1C(F)(F)F` (cis isomer; 8f) [listing 1 of 2 here] gave an IC50 at Androgen receptor of 5890 nM.

Take `Fc1ccc(C2=NOC3CCCCCCC23)cc1C(F)(F)F` (cis isomer; 8f) [listing 2 of 2 here]: the outcome in assay [1] was inactive. Moreover, in assay [2], the inhibition entry is “inactive”.

Regarding `Fc1ccc(C2=NOC3CCCCCCC23)c(C(F)(F)F)c1` (cis isomer; 8g), in assay [1], the outcome was inactive. In addition, in assay [2], the inhibition entry is “inactive”.

In turn, `Fc1ccc(C2=NOC3CCCCCCC23)cc1C(F)(F)F` (cis isomer; cis) [listing 1 of 2 here] had an IC50 on Androgen receptor of 2820 nM.

Take `Fc1ccc(C2=NOC3CCCCCCC23)c(C(F)(F)F)c1` (cis isomer; cis) [listing 1 of 2 here]: the half-inhibitory concentration (IC50) on Androgen receptor was 13200 nM.

As to `Fc1ccc(C2=NOC3CCCC23)c(C(F)(F)F)c1` (cis isomer; cis) [listing 1 of 2 here], the IC50 on Androgen receptor was 1550 nM. This IC50 is about 8.5-fold lower than that of the compound before.

Take `Clc1cccc(C2=NOC3CCCCC23)c1` (cis isomer; cis): the result in assay [1] was inactive. Besides, the inhibition entry in assay [2] was “inactive”.

In the case of `Fc1ccc(C2=NOC3CCCC23)c(C(F)(F)F)c1` (cis isomer; cis) [listing 2 of 2 here], the result in assay [1] was inactive. Also, the inhibition result in assay [2] was “inactive”.

Consider `Fc1ccc(C2=NOC3CCCCCCC23)c(C(F)(F)F)c1` (cis isomer; cis) [listing 2 of 2 here], for which the result in assay [1] was inactive. For the same compound, the inhibition result in assay [2] was “inactive”.

On to `Fc1ccc(C2=NOC3CCCCCCC23)cc1C(F)(F)F` (cis isomer; cis) [listing 2 of 2 here], for which, in assay [1], the outcome was inactive. Besides, the inhibition result in assay [2] is “inactive”.

On to `COc1ccccc1C1=NOC2CCCCC12` (racemic), for which the result in assay [1] was inactive. For the same compound, the inhibition entry in assay [2] is “inactive”.

Consider `Fc1cccc(C2=NOC3CCCCC23)c1` (racemic), for which the result in assay [1] was inactive. Besides, in assay [2], the inhibition result is “inactive”.

Regarding `O=[N+]([O-])c1ccc(C2=NOC3CCCCC23)cc1` (racemic), the outcome in assay [1] was inactive. Moreover, the inhibition result in assay [2] is “inactive”.
